Test results: ChEMBL document CHEMBL2412986, “Design, synthesis and evaluation of novel 2-hydroxypyrrolobenzodiazepine-5,11-dione analogues as potent angiotensin converting enzyme (ACE) inhibitors” (Bioorg Med Chem, 2013)
Each block holds one compound with its values, some of them ahead of it.

Legend:
[1] = target: T1, Angiotensin-converting enzyme (Oryctolagus cuniculus) (UniProt P12822); assay: Inhibition of rabbit lung ACE assessed as hydrolysis of hippuryl-histidyl-leucine to hippuric acid and histidyl-leucine at 1 uM after 30 mins relative to control
T1 sequence (whole entry): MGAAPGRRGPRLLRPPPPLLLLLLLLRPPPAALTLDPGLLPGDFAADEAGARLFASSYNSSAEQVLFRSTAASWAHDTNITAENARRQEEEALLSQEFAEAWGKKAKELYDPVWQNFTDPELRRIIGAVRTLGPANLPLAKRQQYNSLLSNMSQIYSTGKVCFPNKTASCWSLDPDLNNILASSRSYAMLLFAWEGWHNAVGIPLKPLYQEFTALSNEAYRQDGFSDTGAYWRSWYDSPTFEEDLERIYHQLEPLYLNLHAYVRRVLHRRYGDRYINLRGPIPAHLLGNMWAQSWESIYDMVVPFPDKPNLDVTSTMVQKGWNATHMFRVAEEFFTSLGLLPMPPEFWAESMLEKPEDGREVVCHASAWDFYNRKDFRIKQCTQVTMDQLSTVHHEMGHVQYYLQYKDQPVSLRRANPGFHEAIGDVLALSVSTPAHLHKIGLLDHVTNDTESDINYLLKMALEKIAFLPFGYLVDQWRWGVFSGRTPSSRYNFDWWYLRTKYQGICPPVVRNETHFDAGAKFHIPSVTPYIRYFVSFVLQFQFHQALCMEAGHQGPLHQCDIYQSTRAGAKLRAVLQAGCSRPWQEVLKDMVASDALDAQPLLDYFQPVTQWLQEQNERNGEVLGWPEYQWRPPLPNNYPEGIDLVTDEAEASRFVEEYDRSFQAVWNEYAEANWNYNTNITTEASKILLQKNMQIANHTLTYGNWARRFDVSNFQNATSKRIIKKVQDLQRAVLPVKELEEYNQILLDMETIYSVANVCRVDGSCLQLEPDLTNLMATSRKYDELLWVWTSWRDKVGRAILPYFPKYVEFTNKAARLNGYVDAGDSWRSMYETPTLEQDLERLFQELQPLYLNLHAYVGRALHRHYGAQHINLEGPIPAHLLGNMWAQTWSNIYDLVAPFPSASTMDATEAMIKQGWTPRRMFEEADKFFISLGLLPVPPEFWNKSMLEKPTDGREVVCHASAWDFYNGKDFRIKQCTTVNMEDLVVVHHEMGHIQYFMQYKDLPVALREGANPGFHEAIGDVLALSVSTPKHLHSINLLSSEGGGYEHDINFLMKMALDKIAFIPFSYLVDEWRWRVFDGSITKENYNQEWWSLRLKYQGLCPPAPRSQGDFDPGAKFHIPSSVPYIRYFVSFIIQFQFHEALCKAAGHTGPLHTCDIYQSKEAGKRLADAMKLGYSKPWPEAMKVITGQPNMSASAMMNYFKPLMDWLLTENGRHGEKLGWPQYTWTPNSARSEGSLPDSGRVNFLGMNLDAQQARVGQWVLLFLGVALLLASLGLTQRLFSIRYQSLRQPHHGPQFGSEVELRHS
In short: (§1)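 Enzyme is the supernatant of rabbit lung acetone powder homogenized in 0.05 M sodium borate pH 8.2 with 0.3 M NaCl and 0.5% Triton X-100 at 4 °C, spun 15,000 rpm for 60 min. Reaction uses borate/NaCl buffer and 5 mM HHL stock, 30 min at 37 °C. Hippuric acid read colorimetrically at 410 nm, in triplicate. % inhibition = 100 − (A_test/A_control)×100. Single-point screen at 1.0 µM; IC₅₀ from plots of % inhibition against serial concentrations.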

[2] = system: HEK293; assay: Cytotoxicity against HEK293 cells assessed as cell survival after 24 hrs by MTT assay; format: cell-based; conditions: Homo sapiens, HEK293, 24 h
In short: (§2)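 HEK 293 (normal) and A549 (cancer) cells seeded at 1×10^4 cells/well in DMEM with 10% FBS, grown 24 h at 37 °C under CO₂, then exposed to compounds alongside vehicle control for 24 h. MTT (5 mg/mL, 10 µl) added for 4 h, formazan dissolved in DMSO, absorbance read at 540 nm. Survival relative to control cells; EC₅₀ by probit analysis.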

[3] = Ratio of IC50 for rabbit lung ACE to IC50 for HEK293 cells
[4] = system: A549; assay: Cytotoxicity against human A549 cells assessed as cell survival after 24 hrs by MTT assay; format: cell-based; conditions: A549, 24 h; in short: as §2
[5] = Ratio of IC50 for rabbit lung ACE to IC50 for human A549 cells
[6] = target: T2, Angiotensin-converting enzyme (Oryctolagus cuniculus, UniProt P12822); assay: Inhibition of rabbit lung ACE assessed as hydrolysis of hippuryl-histidyl-leucine to hippuric acid and histidyl-leucine after 30 mins; in short: as §1
T2 sequence (P12822 whole entry): T1 sequence (whole entry)

inhibition [1]: 28%
SMILES: O=C1[C@@H]2C[C@@H](O)CN2C(=O)c2ccccc2N1Cc1cc(F)cc(F)c1Cl

inhibition [1]: 28%
SMILES: COC(=O)c1ccc(CN2C(=O)[C@@H]3C[C@@H](O)CN3C(=O)c3ccccc32)cc1

inhibition [1]: 80%
IC50 [6]: 0.272 µM
SMILES: O=C1[C@@H]2C[C@@H](O)CN2C(=O)c2ccccc2N1Cc1cc(Br)cs1
IC50 [2]: 281 µM
Ratio IC50 [3]: 1000
IC50 [4]: 361 µM
Ratio IC50 [5]: 1000

inhibition [1]: 28%
SMILES: O=C(CN1C(=O)[C@@H]2C[C@@H](O)CN2C(=O)c2ccccc21)c1ccc(Cl)cc1

inhibition [1]: 28%
SMILES: O=C1[C@@H]2C[C@@H](O)CN2C(=O)c2ccccc2N1Cc1ccc(Cl)c(F)c1

inhibition [1]: 28%
SMILES: O=C1[C@@H]2C[C@@H](O)CN2C(=O)c2ccccc2N1Cc1ccc([N+](=O)[O-])c(Cl)c1

IC50 [6]: 0.253 µM
SMILES: CCOC(=O)[C@H](CCc1ccccc1)N[C@@H](C)C(=O)N1[C@H](C(=O)O)C[C@@H]2CCC[C@@H]21 [RAMIPRIL]
IC50 [2]: 414 µM
IC50 [4]: 392 µM

inhibition [1]: 75%
IC50 [6]: 0.658 µM
SMILES: O=C1[C@@H]2C[C@@H](O)CN2C(=O)c2ccccc2N1Cc1ccc(Br)cc1
IC50 [2]: 496 µM
Ratio IC50 [3]: 1000
IC50 [4]: 487 µM
Ratio IC50 [5]: 1000

inhibition [1]: 28%
SMILES: O=C1[C@@H]2C[C@@H](O)CN2C(=O)c2ccccc2N1Cc1cccc2c1oc1ccccc12

inhibition [1]: 28%
SMILES: COc1ccc(CN2C(=O)[C@@H]3C[C@@H](O)CN3C(=O)c3ccccc32)cc1

inhibition [1]: 28%
SMILES: Nc1ccc(CN2C(=O)[C@@H]3C[C@@H](O)CN3C(=O)c3ccccc32)cc1

inhibition [1]: 28%
SMILES: CC(=O)CN1C(=O)[C@@H]2C[C@@H](O)CN2C(=O)c2ccccc21

inhibition [1]: 28%
SMILES: CN1C(=O)[C@@H]2C[C@@H](O)CN2C(=O)c2ccccc21

inhibition [1]: 28%
SMILES: COc1cccc(CN2C(=O)[C@@H]3C[C@@H](O)CN3C(=O)c3ccccc32)c1

IC50 [6]: 0.212 µM
SMILES: CCOC(=O)[C@H](CCc1ccccc1)N[C@H]1CCc2ccccc2N(CC(=O)O)C1=O [BENAZEPRIL]
IC50 [2]: 301 µM
IC50 [4]: 358 µM

inhibition [1]: 86%
IC50 [6]: 0.418 µM
SMILES: O=C1[C@@H]2C[C@@H](O)CN2C(=O)c2ccccc2N1Cc1cccc(Br)c1
IC50 [2]: 398 µM
Ratio IC50 [3]: 1000
IC50 [4]: 400 µM
Ratio IC50 [5]: 1000

inhibition [1]: 28%
SMILES: O=C1[C@@H]2C[C@@H](O)CN2C(=O)c2ccccc2N1Cc1ccc([N+](=O)[O-])cc1

inhibition [1]: 91%
IC50 [6]: 0.376 µM
SMILES: COc1cc(CN2C(=O)[C@@H]3C[C@@H](O)CN3C(=O)c3ccccc32)cc(OC)c1OC
IC50 [2]: 331 µM
Ratio IC50 [3]: 1000
IC50 [4]: 419 µM
Ratio IC50 [5]: 1000

inhibition [1]: 57%
SMILES: O=C1Nc2ccccc2C(=O)N2C[C@H](O)C[C@@H]12

inhibition [1]: 28%
SMILES: O=C(CN1C(=O)[C@@H]2C[C@@H](O)CN2C(=O)c2ccccc21)c1ccc(Br)cc1

inhibition [1]: 28%
SMILES: O=C1[C@@H]2C[C@@H](O)CN2C(=O)c2ccccc2N1Cc1cccc(Cl)c1

SMILES: NCCCC[C@H](N[C@@H](CCc1ccccc1)C(=O)O)C(=O)N1CCC[C@H]1C(=O)O [LISINOPRIL ANHYDROUS]
IC50 [2]: 443 µM
IC50 [4]: 307 µM
IC50 [6]: 0.262 µM

inhibition [1]: 28%
SMILES: CCOC(=O)CN1C(=O)[C@@H]2C[C@@H](O)CN2C(=O)c2ccccc21

inhibition [1]: 28%
SMILES: O=C1[C@@H]2C[C@@H](O)CN2C(=O)c2ccccc2N1Cc1c(F)c(F)c(F)c(F)c1F

inhibition [1]: 28%
SMILES: O=C(O)c1ccc(CN2C(=O)[C@@H]3C[C@@H](O)CN3C(=O)c3ccccc32)cc1

inhibition [1]: 28%
SMILES: O=C1[C@@H]2C[C@@H](O)CN2C(=O)c2ccccc2N1Cc1cc(F)cc(F)c1
